From ChEMBL document CHEMBL3600347, “Syntheses and in Vitro Antiplasmodial Activity of Aminoalkylated Chalcones and Analogues” (J Nat Prod, 2015)
Each block holds one molecule with its values, some of them ahead of it.

Tests used:
Plasmodium falciparum [1] = assay: Antiplasmodial activity chloroquinone-sensitive Plasmodium falciparum D10 by parasite lactate dehydrogenase assay; type: functional, organism-based
Procedure, shortened: (§1)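 Asexual erythrocytic P. falciparum stages kept in continuous culture (modified Trager–Jensen). Growth inhibition read by parasite lactate dehydrogenase assay (modified Makler). Samples run in triplicate on one or two separate occasions. IC50 from full dose–response curves by nonlinear curve fitting. Chloroquine served as internal standard to monitor conditions.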

[2] = Selectivity index, ratio of IC50 for CHO cells to IC50 for chloroquinone-sensitive Plasmodium falciparum D10; conditions: hamster, CHO cells versus Plasmodium falciparum D10
CHO = assay: Cytotoxicity against CHO cells by MTT assay; type: cell-based, Cricetulus griseus
Procedure, shortened: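 Chinese hamster ovary cells; viability by MTT assay (modified Mosmann). Samples prepared as for antiplasmodial testing. Emetine reference in every experiment, started at 100 μg/mL and serially diluted 10-fold in complete medium to six concentrations, lowest 0.001 μg/mL. IC50 from dose–response curves.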

Plasmodium falciparum [3] = assay: Antiplasmodial activity chloroquinone-sensitive Plasmodium falciparum NF54 by parasite lactate dehydrogenase assay; type: functional, organism-based; procedure, shortened: as §1
Plasmodium falciparum [4] = assay: Resistance index, ratio of IC50 for […] to IC50 for chloroquinone-[…] Plasmodium falciparum K1; type: functional
Plasmodium falciparum [5] = assay: Antiplasmodial activity chloroquinone-resistant Plasmodium falciparum K1 by parasite lactate dehydrogenase assay; type: functional, organism-based
Procedure, shortened: (§2)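 Asexual erythrocyte-stage P. falciparum kept in continuous culture by a modified Trager–Jensen method. Growth inhibition was read by a modified Makler parasite lactate dehydrogenase assay. Samples were run in triplicate on one or two separate occasions, with chloroquine as internal standard. IC50 was taken from full dose–response curves by nonlinear curve fitting.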

[6] = Selectivity index, ratio of IC50 for CHO cells to IC50 for chloroquinone-sensitive Plasmodium falciparum D10; type: toxicity, cell-based; conditions: hamster; for Ratio IC50: cho; for selectivity ratio: CHO cells versus Plasmodium falciparum D10, read-out: Ratio IC50
Procedure, shortened: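 Selectivity index computed as CHO-cell IC50 (MTT) divided by P. falciparum IC50 from the pLDH assay, for a representative subset of compounds.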

Plasmodium falciparum [7] = assay: Resistance index, ratio of IC50 for chloroquinone-resistant Plasmodium falciparum Dd2 to IC50 for chloroquinone-sensitive Plasmodium falciparum D10; type: functional
Plasmodium falciparum [8] = assay: Antiplasmodial activity chloroquinone-resistant Plasmodium falciparum Dd2 by parasite lactate dehydrogenase assay; type: functional, organism-based; procedure, shortened: as §2

Compound: O=C(/C=C/c1ccc(CN2CCCCC2)c(O)c1)c1cccs1
IC50 (Plasmodium falciparum [1]; Plasmodium falciparum, D10): 2730 nM

Compound: COc1ccc(C(=O)/C=C/c2cc(CN3CCCCC3)c(O)c(OC)c2)cc1
IC50 (Plasmodium falciparum [1]; Plasmodium falciparum, D10): 2810 nM

Compound: O=C(/C=C/c1cccc(O)c1)c1ccccc1 [3-HYDROXY CHALCONE]
IC50 (Plasmodium falciparum [1]; Plasmodium falciparum, D10): 15700 nM

Compound: Oc1cc(CCCc2cccs2)ccc1CN1CCCCC1
Ratio IC50 (Plasmodium falciparum [4]): 0.48
IC50 (Plasmodium falciparum [5]): 20 nM
IC50 (Plasmodium falciparum [3]; Plasmodium falciparum, NF54): 50 nM

Compound: COc1ccc(C(=O)/C=C/c2ccc(CN(C)C)c(O)c2)cc1
IC50 (Plasmodium falciparum [1]; Plasmodium falciparum, D10): 2520 nM

Compound: CC(C)Nc1ccc(CCCc2cccc(O)c2)cc1
IC50 (Plasmodium falciparum [3]; Plasmodium falciparum, NF54): > 3000 nM

Compound: COc1ccc(CCCc2ccc(CN3CCCCC3)c(O)c2)cc1.Cl
Ratio IC50 [6]: 3063
IC50 (Plasmodium falciparum [1]): 70 nM
IC50 (CHO; cho): 211 µM
Ratio IC50 (Plasmodium falciparum [7]): 1
IC50 (Plasmodium falciparum [8]): 70 nM

Compound: COc1ccc(C(=O)/C=C/c2ccc(CN3CCCCC3)c(O)c2)cc1
selectivity ratio [6]: 237
IC50 (Plasmodium falciparum [1]; Plasmodium falciparum, D10): 830 nM
IC50 (CHO; Cricetulus griseus, CHO): 197 µM

Compound: COc1ccc(C(=O)/C=C/c2ccc(CN3CCOCC3)c(O)c2)cc1
IC50 (Plasmodium falciparum [1]; Plasmodium falciparum, D10): 4900 nM

Compound: O=C(/C=C/c1ccc(CN2CCCCC2)c(O)c1)c1ccc(F)cc1
selectivity ratio [6]: 796
IC50 (Plasmodium falciparum [1]; Plasmodium falciparum, D10): 100 nM
IC50 (CHO; Cricetulus griseus, CHO): 77.2 µM
IC50 (Plasmodium falciparum [8]): 710 nM

Compound: CCc1ccc(C(=O)/C=C/c2ccc(CN3CCCCC3)c(O)c2)cc1
selectivity ratio [2]: 47
IC50 (Plasmodium falciparum [1]; Plasmodium falciparum, D10): 140 nM
IC50 (CHO; Cricetulus griseus, CHO): 6.59 µM
IC50 (Plasmodium falciparum [8]): 210 nM

Compound: Oc1cc(CCCc2ccccc2)ccc1CN1CCCCC1
IC50 (Plasmodium falciparum [3]; Plasmodium falciparum, NF54): 140 nM

Compound: O=C(/C=C/c1ccc(CN2CCCCC2)c(O)c1)c1ccc(Br)cc1
selectivity ratio [6]: 50
IC50 (Plasmodium falciparum [1]; Plasmodium falciparum, D10): 150 nM
IC50 (CHO; Cricetulus griseus, CHO): 7.27 µM
IC50 (Plasmodium falciparum [8]): 210 nM

Compound: COc1ccc(C(=O)/C=C/c2cccc(O)c2)cc1
IC50 (Plasmodium falciparum [1]; Plasmodium falciparum, D10): 11300 nM

Compound: Oc1ccc(CCCc2ccc(C(F)(F)F)cc2)cc1CN1CCCCC1 [listing 1 of 2 here]
IC50 (Plasmodium falciparum [3]; Plasmodium falciparum, NF54): 280 nM

Compound: Cl.Oc1cc(CCCc2ccc(F)cc2)ccc1CN1CCCCC1
selectivity ratio [6]: 5830
IC50 (Plasmodium falciparum [1]): 30 nM
IC50 (CHO; Cricetulus griseus, CHO): 163 µM
Ratio IC50 (Plasmodium falciparum [7]): 0.79
IC50 (Plasmodium falciparum [8]): 20 nM

Compound: COc1ccc(C(=O)/C=C/c2ccc(CN3CCCC3)c(O)c2)cc1
IC50 (Plasmodium falciparum [1]; Plasmodium falciparum, D10): 5750 nM

Compound: COc1ccc(CCCc2ccc(CN3CCCCC3)c(O)c2)cc1
Ratio IC50 [6]: 332
IC50 (Plasmodium falciparum [1]): 210 nM
IC50 (CHO; cho): 69.8 µM

Compound: Oc1cc(CCCc2ccc(F)cc2)ccc1CN1CCCCC1
IC50 (Plasmodium falciparum [1]): 70 nM

Compound: CC[C@H]1CN2CCc3cc(OC)c(OC)cc3[C@@H]2C[C@@H]1C[C@H]1NCCc2cc(OC)c(OC)cc21 [EMETINE]
IC50 (CHO; Cricetulus griseus, CHO): 0.03 µM

Compound: Cc1ccc(CCCc2ccc(CN3CCCCC3)c(O)c2)cc1
selectivity ratio [6]: 56
IC50 (Plasmodium falciparum [1]; Plasmodium falciparum, D10): 90 nM
IC50 (CHO; Cricetulus griseus, CHO): 4.95 µM
Ratio IC50 (Plasmodium falciparum [7]): 3.06
IC50 (Plasmodium falciparum [8]): 270 nM

Compound: COc1ccc(CCCc2cc(O)c(CN3CCCCC3)cc2CN2CCCCC2)cc1
selectivity ratio [6]: 3510
IC50 (Plasmodium falciparum [1]; Plasmodium falciparum, D10): 60 nM
IC50 (CHO; Cricetulus griseus, CHO): 200 µM
Ratio IC50 (Plasmodium falciparum [7]): 1.47
IC50 (Plasmodium falciparum [8]): 80 nM

Compound: Cl.Oc1cc(CCCc2ccccc2)ccc1CN1CCCCC1
selectivity ratio [6]: 7030
IC50 (Plasmodium falciparum [1]; Plasmodium falciparum, D10): 20 nM
IC50 (CHO; Cricetulus griseus, CHO): 162 µM
Ratio IC50 (Plasmodium falciparum [7]): 1.35
IC50 (Plasmodium falciparum [8]): 30 nM

Compound: Oc1ccc(CCCc2ccc(C(F)(F)F)cc2)cc1CN1CCCCC1 [listing 2 of 2 here]
IC50 (Plasmodium falciparum [1]; Plasmodium falciparum, D10): 10 nM
Ratio IC50 (Plasmodium falciparum [7]): 5.8
IC50 (Plasmodium falciparum [8]): 30 nM

Compound: COc1ccc(C(=O)/C=C/c2ccc(O)c(CN3CCN(C)CC3)c2)cc1
IC50 (Plasmodium falciparum [1]; Plasmodium falciparum, D10): 3770 nM

Compound: Cc1ccc(C(=O)/C=C/c2ccc(CN3CCCCC3)c(O)c2)cc1
IC50 (Plasmodium falciparum [1]; Plasmodium falciparum, D10): > 3000 nM

Compound: COc1ccc(C(=O)/C=C/c2ccc(O)c(CN(C)C)c2)cc1
IC50 (Plasmodium falciparum [1]; Plasmodium falciparum, D10): > 3000 nM

Compound: O=C(/C=C/c1ccc(CN2CCCCC2)c(O)c1)c1ccc[nH]1
IC50 (Plasmodium falciparum [1]; Plasmodium falciparum, D10): 2420 nM

Compound: COc1ccc(CCCc2cccc(O)c2)cc1
IC50 (Plasmodium falciparum [1]; Plasmodium falciparum, D10): > 30000 nM

Compound: O=C(CCc1ccc(CN2CCCCC2)c(O)c1)c1cccs1
selectivity ratio [6]: 895
IC50 (Plasmodium falciparum [1]; Plasmodium falciparum, D10): 190 nM
IC50 (CHO; Cricetulus griseus, CHO): 168 µM
IC50 (Plasmodium falciparum [8]): 270 nM

Compound: CCN1CCN(Cc2ccc(/C=C/C(=O)c3ccc(OC)cc3)cc2O)CC1
IC50 (Plasmodium falciparum [1]; Plasmodium falciparum, D10): 2740 nM

Compound: O=C(/C=C/c1ccc(O)c(CN2CCCCC2)c1)c1ccc(C(F)(F)F)cc1
selectivity ratio [6]: 49
IC50 (Plasmodium falciparum [1]; Plasmodium falciparum, D10): 170 nM
IC50 (CHO; Cricetulus griseus, CHO): 8.22 µM
IC50 (Plasmodium falciparum [8]): 200 nM

Continued, in another order:

IC50 (Plasmodium falciparum [3]): 180 nM
Compound: CCc1ccc(CCCc2ccc(CN3CCCCC3)c(O)c2)cc1 [listing 1 of 2 here]
selectivity ratio [2]: 138
IC50 (CHO; Cricetulus griseus, CHO): 25.2 µM

IC50 (Plasmodium falciparum [3]; Plasmodium falciparum, NF54): 1040 nM
Compound: CCc1ccc(CN2CCCCC2)c(O)c1

IC50 (Plasmodium falciparum [1]; Plasmodium falciparum, D10): 6540 nM
Compound: O=C(/C=C/c1ccc(CN2CCCC2)c(O)c1)c1ccccc1

IC50 (Plasmodium falciparum [3]; Plasmodium falciparum, NF54): 60 nM
Compound: Oc1cc(CCCc2ccc(CCCc3ccc(CN4CCCCC4)c(O)c3)cc2)ccc1CN1CCCCC1

IC50 (Plasmodium falciparum [3]; Plasmodium falciparum, NF54): > 2000 nM
Compound: Cc1ccc(S(=O)(=O)Oc2cc(CCCc3ccc(F)cc3)ccc2CN2CCCCC2)cc1

IC50 (Plasmodium falciparum [3]; Plasmodium falciparum, NF54): 40 nM
Compound: Oc1cc(CCCc2ccccc2)ccc1CN1CCCC1

IC50 (Plasmodium falciparum [3]; Plasmodium falciparum, NF54): 410 nM
Compound: CCN1CCN(Cc2ccc(CCCc3ccccc3)cc2O)CC1

IC50 (Plasmodium falciparum [3]; Plasmodium falciparum, NF54): 60 nM
Compound: Oc1ccc(CCCc2ccccc2)cc1CN1CCCCC1

IC50 (Plasmodium falciparum [3]; Plasmodium falciparum, NF54): 180 nM
Compound: CC(C)Nc1ccc(CCCc2ccc(CN3CCCCC3)c(O)c2)cc1

IC50 (Plasmodium falciparum [1]; Plasmodium falciparum, D10): > 3000 nM
Compound: O=C(CCc1ccc(CN2CCCCC2)c(O)c1)c1ccc[nH]1

IC50 (Plasmodium falciparum [3]; Plasmodium falciparum, NF54): 790 nM
Compound: CN1CCN(Cc2ccc(CCCc3ccccc3)cc2O)CC1

IC50 (Plasmodium falciparum [3]; Plasmodium falciparum, NF54): 120 nM
Compound: Oc1cc(CCc2ccccc2)ccc1CN1CCCCC1

IC50 (Plasmodium falciparum [3]; Plasmodium falciparum, NF54): > 5000 nM
Compound: c1ccc(CN2CCCCC2)cc1

IC50 (Plasmodium falciparum [3]; Plasmodium falciparum, NF54): > 5000 nM
Compound: Oc1ccccc1CN1CCCCC1

IC50 (Plasmodium falciparum [3]; Plasmodium falciparum, NF54): 80 nM
Compound: Oc1cc(CCCc2ccc(-c3ccccc3)cc2)ccc1CN1CCCCC1

IC50 (Plasmodium falciparum [3]; Plasmodium falciparum, NF54): 2810 nM
Compound: Oc1cc(CCCc2ccccc2)ccc1CN1CCNCC1

IC50 (Plasmodium falciparum [3]; Plasmodium falciparum, NF54): 260 nM
Compound: O=C(CCc1ccc(CN2CCCCC2)c(O)c1)c1ccc(F)cc1

IC50 (Plasmodium falciparum [3]; Plasmodium falciparum, NF54): 750 nM
Compound: Oc1cc(CCCc2ccccc2)ccc1CN1CCOCC1

IC50 (Plasmodium falciparum [3]; Plasmodium falciparum, NF54): 40 nM
Compound: Oc1cc(CCCc2ccc3ccccc3c2)ccc1CN1CCCCC1

IC50 (Plasmodium falciparum [3]): 60 nM
Compound: CCc1ccc(CCCc2ccc(CN3CCCCC3)c(O)c2)cc1 [listing 2 of 2 here]

IC50 (Plasmodium falciparum [3]; Plasmodium falciparum, NF54): 1710 nM
Compound: CC(=O)CCc1ccc(CN2CCCCC2)c(O)c1

IC50 (Plasmodium falciparum [1]; Plasmodium falciparum, D10): 1370 nM
Compound: O=C(/C=C/c1ccc(CN2CCCCC2)c(O)c1)c1ccccn1

IC50 (Plasmodium falciparum [3]; Plasmodium falciparum, NF54): > 4000 nM
Compound: NC(=O)c1ccc(CCCc2ccccc2)cc1

IC50 (Plasmodium falciparum [3]; Plasmodium falciparum, NF54): 90 nM
Compound: CN(C)Cc1ccc(CCCc2ccccc2)cc1O
